One data set has as its target human Pin1 (human) (UniProt Q13526). Briefly: NMR titration.
A further data set can be described thus: Plasma stability assay. The settings on record: rat plasma, 37 °C, 20 μM, after 30 min. In kind it is in vitro ADME. In outline: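 Test compound at 20 μM final is incubated in fresh rat plasma at 37 °C. Samples are stopped at 0, 30 and 60 min with two volumes of methanol containing internal standard, then protein is precipitated and samples centrifuged for LC-MS. % parent remaining is taken against the 0 min sample from peak-area ratios to the internal standard. Run in duplicate with a plasma-labile positive control.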

The nature of data set [1]: Parallel artificial membrane permeation assay. The settings on record: 100 μM compound, pH 7.2, acceptor concentration after 8 h. In kind it is in vitro ADME. In outline:
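Lipid-impregnated hydrophobic filter (lipid applied in chloroform, solvent fully evaporated) separates donor from acceptor wells of phosphate buffer pH 7.2. Test compound is added at 100 μM to the donor side, with stock DMSO <5%. A membrane-free equilibrium well is run in parallel. Acceptor and equilibrium concentrations are measured by LC-MS AUC. % flux is the acceptor concentration after 8 h relative to the membrane-free reference well.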

This note sets out measurements from article PMC2810120 (Chemical biology & drug design, 2009).

Non-standard residues stand in square brackets, D forms with d. Residues, ends and D or L forms follow the SMILES beside them. *: point of attachment. pS = N[C@@H](COP(=O)(O)O)C(=O)O; pNA = O=[N+]([O-])c1ccc(N*)cc1

Chain of UniProt Q13526 (Q13526 whole entry): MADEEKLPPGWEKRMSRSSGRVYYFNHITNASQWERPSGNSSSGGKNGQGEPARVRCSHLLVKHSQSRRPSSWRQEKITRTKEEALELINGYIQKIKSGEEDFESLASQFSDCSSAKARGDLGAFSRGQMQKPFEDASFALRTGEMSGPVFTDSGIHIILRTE

For the molecule Pintide (peptide), in the data set with human Pin1 (human), the Kd (as a rule, the free concentration of one partner at which half of the binding sites on the other are occupied at equilibrium, for simple one-to-one binding) is 323 µM. On to `N=C(N)NCCC[C@H](NC(=O)[C@@H]1CCCN1C(=O)[C@H](COP(=O)(O)O)NC(=O)[C@H](Cc1ccc(O)cc1)NC(=O)[C@H](Cc1ccccc1)NC(=O)[C@@H](N)Cc1c[nH]c2ccccc12)C(=O)Nc1ccc([N+](=O)[O-])cc1` [Pintide] (H-WFY[pS]PR-pNA; N-terminus and C-terminus assumed), for which the plasma stability result in “Plasma stability assay” is “rapidly degraded”. Besides, in data set [1], the “PAMPA FLUX (%)” value is given as 14%.
